Measured values: ChEMBL document CHEMBL4020757, “Lathyrol and epoxylathyrol derivatives: Modulation of Cdr1p and Mdr1p drug-efflux transporters of Candida albicans in Saccharomyces cerevisiae model” (Bioorg Med Chem, 2017)
Values after ≈ are worked out from the molar mass of the structure shown.

Columns and labels:
Candida albicans [1] = test: Inhibition of Candida albicans CDR1 expressed in Saccharomyces cerevisiae AD assessed as reduction in nile red dye efflux at 70 uM after 30 mins by flow cytometry relative to control
How it was run: (§1)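 AD-CDR1 or AD-MDR1 cells grown in YEPD at 30 °C with shaking from OD600 0.1 to 0.25, then resuspended as a 5% suspension in 1:2 YEPD:water. Nile Red (final 7 μM) added with or without compound at 70 μM, 30 min at 30 °C. Cells washed twice and 10,000 cells analysed by flow cytometry. Efflux rate expressed relative to untreated control cells. Means ± SD, three independent experiments.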

Candida albicans [2] = test: Inhibition of Candida albicans MDR1 expressed in Saccharomyces cerevisiae AD assessed as reduction in nile red dye efflux at 70 uM after 30 mins by flow cytometry relative to control; how it was run: as §1
Saccharomyces cerevisiae [3] = test: Antifungal activity against Saccharomyces cerevisiae AD1-8u(-) after 48 hrs; assay type: functional
How it was run: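 S. cerevisiae AD1-8u⁻ control strain revived from glycerol stock on YEPD plates and grown in YEPD at 30 °C. 10⁴ cells exposed to compound at 0.25-400 μM for 48 h at 30 °C. Growth read as optical density, with no-inhibitor growth as 100%. MIC80 is the concentration giving 80% growth inhibition. Means ± SD of duplicates from at least three independent experiments.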

Saccharomyces cerevisiae [4] = test: Antifungal activity against Saccharomyces cerevisiae AD over-expressing Candida albicans CDR1 after 48 hrs; assay type: functional
How it was run: (§2)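 Yeast (10⁴ cells) grown in YEPD at 30 °C for 48 h with inhibitors at 0.25-400 μM (DMSO stocks); growth read by optical density, inhibitor-free growth set as 100%. MIC80 = concentration giving 80% growth inhibition. RI = MIC80 in AD-CDR1 or AD-MDR1 divided by MIC80 in control AD1-8u⁻. Means ± SD, duplicate samples, at least three independent experiments.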

Saccharomyces cerevisiae [5] = test: Antifungal activity against Saccharomyces cerevisiae AD over-expressing Candida albicans MDR1 after 48 hrs; assay type: functional; how it was run: as §2
Saccharomyces cerevisiae [6] = test: Resistance index, ratio of MIC80 for Saccharomyces cerevisiae AD over-expressing Candida albicans CDR1 to MIC80 for Saccharomyces cerevisiae AD1-8u(-); assay type: functional; how it was run: as §2
Saccharomyces cerevisiae [7] = test: Resistance index, ratio of MIC80 for Saccharomyces cerevisiae AD over-expressing Candida albicans MDR1 to MIC80 for Saccharomyces cerevisiae AD1-8u(-); assay type: functional; how it was run: as §2
Saccharomyces cerevisiae [8] = test: Synergistic antifungal activity against Saccharomyces cerevisiae AD1-8u(-) assessed as ratio of compound MIC80 in combinantion with fluconazole to compound alone MIC80 by checkerboard method; assay type: functional
How it was run: (§3)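 Checkerboard per CLSI with 10⁴ cells of AD-CDR1, AD-MDR1 or AD1-8u⁻, grown 48 h at 30 °C. Fluconazole 4-209 μM crossed with compound 0.25-400 μM, growth read by optical density. Compound FIC is the compound MIC in combination with fluconazole divided by its MIC alone.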

Saccharomyces cerevisiae [9] = test: Potentiation of fluconazole-induced antifungal activity against Saccharomyces cerevisiae AD1-8u(-) by checkerboard method; assay type: functional
How it was run: (§4)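 Checkerboard per CLSI in AD1-8u⁻ control, AD-CDR1 or AD-MDR1 cells (10⁴ cells) grown 48 h at 30 °C. Fluconazole 4-209 μM crossed with compound 0.25-400 μM. Growth read by optical density. FIC of each agent is its MIC in combination divided by its MIC alone. FICI is the sum of the fluconazole and compound FICs, with values below 0.5 taken as synergy.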

Candida albicans [10] = test: Inhibition of Candida albicans CDR1 expressed in Saccharomyces cerevisiae AD assessed as ratio of compound MIC80 in combinantion with fluconazole to compound alone MIC80 for Saccharomyces cerevisiae AD by checkerboard method; how it was run: as §3
Candida albicans [11] = test: Inhibition of Candida albicans CDR1 expressed in Saccharomyces cerevisiae AD assessed as potentiation of fluconazole-induced antifungal activity against Saccharomyces cerevisiae AD by checkerboard method; how it was run: as §4
Candida albicans [12] = test: Inhibition of Candida albicans MDR1 expressed in Saccharomyces cerevisiae AD assessed as ratio of compound MIC80 in combinantion with fluconazole to compound alone MIC80 for Saccharomyces cerevisiae AD by checkerboard method; how it was run: as §3
Candida albicans [13] = test: Inhibition of Candida albicans MDR1 expressed in Saccharomyces cerevisiae AD assessed as potentiation of fluconazole-induced antifungal activity against Saccharomyces cerevisiae AD by checkerboard method; how it was run: as §4
[14] = Lipophilicity, log P of the compound; assay type: physicochemical; conditions: octanol/water

| Structure (SMILES) | inhibition (Candida albicans [1]) [%] | inhibition (Candida albicans [2]) [%] | MIC80 (Saccharomyces cerevisiae [3]) [µM] | MIC80 (Saccharomyces cerevisiae [4]) [µM] | MIC80 (Saccharomyces cerevisiae [5]) [µM] | Ratio (Saccharomyces cerevisiae [6]) | Ratio (Saccharomyces cerevisiae [7]) | Ratio (Saccharomyces cerevisiae [8]) | fractional inhibitory concentration index (FICI) (Saccharomyces cerevisiae [9]) | Ratio (Candida albicans [10]) | fractional inhibitory concentration index (FICI) (Candida albicans [11]) | Ratio (Candida albicans [12]) | fractional inhibitory concentration index (FICI) (Candida albicans [13]) | logP [14] |
| --- | --- | --- | --- | --- | --- | --- | --- | --- | --- | --- | --- | --- | --- | --- |
| C/C1=C\[C@@H]2[C@H](CC[C@]3(CO3)[C@H](OC(=O)c3ccccc3)[C@H]3[C@@H](OC(=O)c4ccccc4)[C@@H](C)C[C@]3(O)C1=O)C2(C)C | 25 | 80 | 896 (≈ 501 µg/mL) | 803 (≈ 449 µg/mL) | 880 (≈ 492 µg/mL) | 0.89 | 0.98 | 1 | 2 | 1 | 1.4 | 1 | 1.3 | 4.6 |
| C=C1CC[C@H]2[C@@H](/C=C(\C)C(=O)[C@@]3(O)C[C@H](C)[C@H](O)[C@@H]3[C@H]1O)C2(C)C | 40 | 30 | 1500 (≈ 502 µg/mL) | 1520 (≈ 510 µg/mL) | 1480 (≈ 494 µg/mL) | 1.01 | 0.98 | 1 | 2 | 1 | 1.4 | 1 | 1.3 | 1.48 |
| CCCC(=O)O[C@@H]1[C@@H]2[C@@H](OC(C)=O)[C@]3(CC[C@H]4[C@@H](/C=C(\C)C(=O)[C@@]2(OC(C)=O)C[C@@H]1C)C4(C)C)CO3 | 10 | 25 | 992 (≈ 501 µg/mL) | 1000 (≈ 505 µg/mL) | 901 (≈ 455 µg/mL) |  | 0.9 | 1 | 2 | 1 | 1.4 | 1 | 1.3 | 2.5 |
| C=C1CC[C@H]2[C@@H](/C=C(\C)C(=O)[C@@]3(OC(C)=O)C[C@H](C)[C@H](OC(C)=O)[C@@H]3[C@H]1OC(C)=O)C2(C)C | 25 | 35 | 543 (≈ 250 µg/mL) | 2100 (≈ 967 µg/mL) | 2100 (≈ 967 µg/mL) | 4 | 4 | 1 | 2 | 1 | 1.4 | 1 | 1.3 | 3.35 |
| C=C1CC[C@H]2[C@@H](/C=C(\C)C(=O)[C@@]3(O)C[C@H](C)[C@H](O)[C@@H]3[C@H]1OC(=O)c1cccc(Br)c1)C2(C)C | 85 | 30 | 968 (≈ 501 µg/mL) | 901 (≈ 466 µg/mL) | 884 (≈ 457 µg/mL) | 0.93 | 0.91 | 1 | 2 | 1 | 1.4 | 1 | 1.3 | 3.11 |
| CCCCC(CC)C(=O)O[C@@H]1[C@@H]2[C@@H](OC(=O)C(CC)CCCC)[C@]3(CC[C@H]4[C@@H](/C=C(\C)C(=O)[C@@]2(O)C[C@@H]1C)C4(C)C)CO3 (stereo partly specified) | 30 | 20 | 830 (≈ 500 µg/mL) | 799 (≈ 482 µg/mL) | 800 (≈ 482 µg/mL) | 0.96 | 0.96 | 1 | 2 | 1 | 1.4 | 1 | 1.3 | 6.45 |
| C/C1=C\[C@@H]2[C@H](CC[C@]3(CO3)[C@H](OC(=O)c3ccccc3)[C@H]3[C@@H](OC(=O)c4ccccc4)[C@@H](C)C[C@]3(OC(=O)c3ccccc3)C1=O)C2(C)C | 10 | 20 | 755 (≈ 500 µg/mL) | 700 (≈ 464 µg/mL) | 654 (≈ 433 µg/mL) | 0.92 | 0.86 | 1 | 2 | 1 | 1.4 | 1 | 1.3 | 5.99 |
| CC(=O)O[C@@H]1[C@@H]2[C@@H](OC(C)=O)[C@]3(CC[C@H]4[C@@H](/C=C(\C)C(=O)[C@@]2(OC(C)=O)C[C@@H]1C)C4(C)C)CO3 | 20 | 75 | 525 (≈ 250 µg/mL) | 519 (≈ 247 µg/mL) | 529 (≈ 252 µg/mL) | 0.98 | 0.99 | 1 | 2 | 1 | 1.4 | 1 | 1.3 | 2.7 |
| C=C1CC[C@H]2[C@@H](/C=C(\C)C(=O)[C@@]3(O)C[C@H](C)[C@H](O)[C@@H]3[C@H]1OC(=O)c1cccc(OC)c1)C2(C)C | 80 | 35 | 1070 (≈ 500 µg/mL) | 992 (≈ 465 µg/mL) | 1120 (≈ 526 µg/mL) | 0.92 | 1.05 | 1 | 2 | 1 | 1.4 | 1 | 1.3 | 3.42 |
| C/C1=C\[C@@H]2[C@H](CC[C@]3(CO3)[C@H](OC(=O)Cc3ccccc3)[C@H]3[C@@H](OC(=O)Cc4ccccc4)[C@@H](C)C[C@]3(O)C1=O)C2(C)C | 10 | 15 | 853 (≈ 500 µg/mL) | 756 (≈ 444 µg/mL) | 788 (≈ 462 µg/mL) | 0.88 | 0.92 | 1 | 2 | 1 | 1.4 | 1 | 1.3 | 4.91 |
| C=C1CC[C@H]2[C@@H](/C=C(\C)C(=O)[C@@]3(O)C[C@H](C)[C@H](O)[C@@H]3[C@H]1OC(=O)c1ccc(C(F)(F)F)cc1)C2(C)C | 70 | 15 | 988 (≈ 500 µg/mL) | 900 (≈ 456 µg/mL) | 896 (≈ 454 µg/mL) | 0.91 | 0.9 | 1 | 2 | 1 | 1.4 | 1 | 1.3 | 4.16 |
| C=C1CC[C@H]2[C@@H](/C=C(\C)C(=O)[C@@]3(O)C[C@H](C)[C@H](O)[C@@H]3[C@H]1OC(=O)/C=C/c1ccccc1)C2(C)C | 65 | 30 | 1080 (≈ 500 µg/mL) | 993 (≈ 461 µg/mL) | 1010 (≈ 470 µg/mL) | 0.92 | 0.93 | 1 | 2 | 1 | 1.4 | 1 | 1.3 | 3.93 |
| C=C1CC[C@H]2[C@@H](/C=C(\C)C(=O)[C@@]3(O)C[C@H](C)[C@H](O)[C@@H]3[C@H]1OC(=O)c1ccccc1)C2(C)C | 85 | 35 | 1140 (≈ 500 µg/mL) | 1090 (≈ 478 µg/mL) | 1070 (≈ 468 µg/mL) | 0.95 | 0.93 | 1 | 2 | 1 | 1.4 | 1 | 1.3 | 3.19 |
